pIC50: −log10 of the molar value. Active and inactive are the calls of the source. The rule behind the calls is not given here. Where a SMILES comes first, the peptide text is derived from it.
What was measured:
BCL2L1/BAD = BCL2L1/BAD (Homo sapiens, UniProt Q07817); assay: Inhibition of BAD/His-SUMO tagged BCL-XL (1 to 209 residues; missing 27 to 82 residues) (unknown origin) overexpressed in Escherichia coli BL21 protein-protein interaction by fluorescence anisotropy competition assay
Outline: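 Final conditions: 200 nM BCL-xL, 50 nM tracer, 20 mM Tris, 150 mM NaCl, pH 7.6, 20 °C, with peptide titrated. Tracer Kd for BCL-xL was determined beforehand by direct titration (6 nM-125 μM protein).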

[1] = target: Induced myeloid leukemia cell differentiation protein Mcl-1/BH3-interacting domain death agonist (Homo sapiens) (UniProt Q07820+P55957); assay: Inhibition of BID/MCL-1 interaction (unknown origin) by fluorescence anisotropy competition assay; assay type: protein assay
Sequence of Induced myeloid leukemia cell differentiation protein Mcl-1/BH3-interacting domain death agonist (Homo sapiens) (P55957 whole entry, looked up, the tested form may be a part): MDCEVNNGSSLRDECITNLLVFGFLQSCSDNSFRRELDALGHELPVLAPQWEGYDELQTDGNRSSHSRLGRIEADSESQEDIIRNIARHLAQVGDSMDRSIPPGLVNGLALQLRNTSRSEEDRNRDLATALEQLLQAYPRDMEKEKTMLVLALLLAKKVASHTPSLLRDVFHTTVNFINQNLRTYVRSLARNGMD
Sequence of Induced myeloid leukemia cell differentiation protein Mcl-1/BH3-interacting domain death agonist (Homo sapiens) (Q07820 whole entry, looked up, the tested form may be a part): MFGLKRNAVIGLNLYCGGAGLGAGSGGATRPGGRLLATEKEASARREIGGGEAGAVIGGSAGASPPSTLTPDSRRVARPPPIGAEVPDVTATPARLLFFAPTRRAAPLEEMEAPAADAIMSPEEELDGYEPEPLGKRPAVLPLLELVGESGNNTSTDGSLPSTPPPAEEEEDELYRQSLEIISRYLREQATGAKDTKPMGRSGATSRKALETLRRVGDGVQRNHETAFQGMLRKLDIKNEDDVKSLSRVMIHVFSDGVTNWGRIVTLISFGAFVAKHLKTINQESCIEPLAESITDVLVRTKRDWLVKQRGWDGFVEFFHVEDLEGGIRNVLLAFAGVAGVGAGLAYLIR

Sequence of BCL2L1/BAD (Q92934 whole entry, the tested form may be a part): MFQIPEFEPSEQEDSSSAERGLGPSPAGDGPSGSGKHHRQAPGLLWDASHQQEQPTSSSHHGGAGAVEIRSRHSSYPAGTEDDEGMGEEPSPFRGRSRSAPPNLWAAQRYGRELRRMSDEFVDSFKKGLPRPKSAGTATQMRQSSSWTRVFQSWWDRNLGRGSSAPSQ
Sequence of BCL2L1/BAD (Q07817 whole entry, the tested form may be a part): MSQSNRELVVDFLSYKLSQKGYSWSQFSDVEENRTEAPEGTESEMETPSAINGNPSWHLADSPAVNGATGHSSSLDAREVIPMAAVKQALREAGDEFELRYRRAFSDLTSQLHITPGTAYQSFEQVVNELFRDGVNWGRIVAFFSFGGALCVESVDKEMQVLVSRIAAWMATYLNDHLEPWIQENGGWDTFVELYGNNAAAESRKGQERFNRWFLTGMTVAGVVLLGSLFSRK

Row | Structure (SMILES) | pIC50 (BCL2L1/BAD) | inhibition [1]
1 | CSCC[C@H](NC(=O)[C@H](CCCNC(=N)N)NC(=O)[C@H](CCCNC(=N)N)NC(=O)[C@H](CC(C)C)NC(=O)[C@@H]1CS2=S(C[C@H](NC(C)=O)C(=O)N[C@@H](Cc3ccc(O)cc3)C(=O)NCC(=O)N[C@@H](CCCNC(=N)N)C(=O)N1)C(=O)NC2=O)C(=O)N[C@@H](CO)C(=O)N[C@@H](CC(=O)O)C(=O)N[C@@H](CCC(=O)O)C(=O)N[C@@H](Cc1ccccc1)C(=O)N[C@H](C(=O)N[C@@H](CC(=O)O)C(=O)N[C@@H](CO)C(=O)N[C@@H](Cc1ccccc1)C(=O)N[C@@H](CCCCN)C(=O)N[C@@H](CCCCN)C(N)=O)C(C)C (stereo partly specified) | 5.26 | 
2 | CSCC[C@H](NC(=O)[C@@H]1CS2=S(C[C@H](NC(=O)CNC(=O)[C@H](Cc3ccc(O)cc3)NC(=O)[C@H](CCCNC(=N)N)NC(C)=O)C(=O)N[C@@H](CCC(=O)O)C(=O)N[C@@H](CC(C)C)C(=O)N[C@@H](CCCNC(=N)N)C(=O)N1)C(=O)NC2=O)C(=O)N[C@@H](CO)C(=O)N[C@@H](CC(=O)O)C(=O)N[C@@H](CCC(=O)O)C(=O)N[C@@H](Cc1ccccc1)C(=O)N[C@H](C(=O)N[C@@H](CC(=O)O)C(=O)N[C@@H](CO)C(=O)N[C@@H](Cc1ccccc1)C(=O)N[C@@H](CCCCN)C(=O)N[C@@H](CCCCN)C(N)=O)C(C)C (stereo partly specified) | < 4.30 | 
3 | CSCC[C@H](NC(=O)[C@H](CS)NC(=O)[C@H](CCCNC(=N)N)NC(=O)[C@H](CC(C)C)NC(=O)[C@H](CCC(=O)O)NC(=O)[C@H](CS)NC(=O)CNC(=O)[C@H](Cc1ccc(O)cc1)NC(=O)[C@H](CCCNC(=N)N)NC(C)=O)C(=O)N[C@@H](CO)C(=O)N[C@@H](CC(=O)O)C(=O)N[C@@H](CCC(=O)O)C(=O)N[C@@H](Cc1ccccc1)C(=O)N[C@H](C(=O)N[C@@H](CC(=O)O)C(=O)N[C@@H](CO)C(=O)N[C@@H](Cc1ccccc1)C(=O)N[C@@H](CCCCN)C(=O)N[C@@H](CCCCN)C(N)=O)C(C)C (Ac-RYGCELRCMSDEFVDSFKK-NH2) | 5.17 | 
4 | CSCC[C@H](NC(=O)[C@H](CCCNC(=N)N)NC(=O)[C@H](CCCNC(=N)N)NC(=O)[C@H](CC(C)C)NC(=O)[C@H](CCC(=O)O)NC(=O)[C@H](CCCNC(=N)N)NC(=O)CNC(=O)[C@H](Cc1ccc(O)cc1)NC(=O)[C@H](CCCNC(=N)N)NC(=O)[C@H](CCC(N)=O)NC(=O)[C@H](C)NC(=O)[C@H](C)NC(=O)[C@H](Cc1c[nH]c2ccccc12)NC(=O)[C@H](CC(C)C)NC(=O)[C@H](CC(N)=O)NC(C)=O)C(=O)N[C@@H](CO)C(=O)N[C@@H](CC(=O)O)C(=O)N[C@@H](CCC(=O)O)C(=O)N[C@@H](Cc1ccccc1)C(=O)N[C@H](C(=O)N[C@@H](CC(=O)O)C(=O)N[C@@H](CO)C(=O)N[C@@H](Cc1ccccc1)C(=O)N[C@@H](CCCCN)C(=O)N[C@@H](CCCCN)C(N)=O)C(C)C | 6.70 | inactive
5 | CSCC[C@H](NC(=O)[C@H](CCCNC(=N)N)NC(=O)[C@H](CCCNC(=N)N)NC(=O)[C@H](CC(C)C)NC(=O)[C@H](CS)NC(=O)[C@H](CCCNC(=N)N)NC(=O)CNC(=O)[C@H](Cc1ccc(O)cc1)NC(=O)[C@H](CS)NC(C)=O)C(=O)N[C@@H](CO)C(=O)N[C@@H](CC(=O)O)C(=O)N[C@@H](CCC(=O)O)C(=O)N[C@@H](Cc1ccccc1)C(=O)N[C@H](C(=O)N[C@@H](CC(=O)O)C(=O)N[C@@H](CO)C(=O)N[C@@H](Cc1ccccc1)C(=O)N[C@@H](CCCCN)C(=O)N[C@@H](CCCCN)C(N)=O)C(C)C (Ac-CYGRCLRRMSDEFVDSFKK-NH2) | 5.29 | 
6 | CSCC[C@H](NC(=O)[C@H](CCCNC(=N)N)NC(=O)[C@H](CS)NC(=O)[C@H](CC(C)C)NC(=O)[C@H](CCC(=O)O)NC(=O)[C@H](CCCNC(=N)N)NC(=O)[C@H](CS)NC(=O)[C@H](Cc1ccc(O)cc1)NC(=O)[C@H](CCCNC(=N)N)NC(C)=O)C(=O)N[C@@H](CO)C(=O)N[C@@H](CC(=O)O)C(=O)N[C@@H](CCC(=O)O)C(=O)N[C@@H](Cc1ccccc1)C(=O)N[C@H](C(=O)N[C@@H](CC(=O)O)C(=O)N[C@@H](CO)C(=O)N[C@@H](Cc1ccccc1)C(=O)N[C@@H](CCCCN)C(=O)N[C@@H](CCCCN)C(N)=O)C(C)C (Ac-RYCRELCRMSDEFVDSFKK-NH2) | 4.93 | 
7 | CSCC[C@H](NC(=O)[C@H](CCCNC(=N)N)NC(=O)[C@H](CCCNC(=N)N)NC(=O)[C@H](CC(C)C)NC(=O)[C@H](CCC(=O)O)NC(=O)[C@H](CCCNC(=N)N)NC(=O)CNC(=O)[C@H](Cc1ccc(O)cc1)NC(=O)[C@H](CCCNC(=N)N)NC(C)=O)C(=O)N[C@@H](CO)C(=O)N[C@H]1CS2=S(C[C@@H](C(=O)N[C@@H](CO)C(=O)N[C@@H](Cc3ccccc3)C(=O)N[C@@H](CCCCN)C(=O)N[C@@H](CCCCN)C(N)=O)NC(=O)[C@H](C(C)C)NC(=O)[C@H](Cc3ccccc3)NC(=O)[C@H](CCC(=O)O)NC1=O)C(=O)NC2=O (stereo partly specified) | < 4.30 | 
8 | CSCC[C@H](NC(=O)[C@H](CCCNC(=N)N)NC(=O)[C@@H]1CS2=S(C[C@H](NC(=O)[C@H](Cc3ccc(O)cc3)NC(=O)[C@H](CCCNC(=N)N)NC(C)=O)C(=O)N[C@@H](CCCNC(=N)N)C(=O)N[C@@H](CCC(=O)O)C(=O)N[C@@H](CC(C)C)C(=O)N1)C(=O)NC2=O)C(=O)N[C@@H](CO)C(=O)N[C@@H](CC(=O)O)C(=O)N[C@@H](CCC(=O)O)C(=O)N[C@@H](Cc1ccccc1)C(=O)N[C@H](C(=O)N[C@@H](CC(=O)O)C(=O)N[C@@H](CO)C(=O)N[C@@H](Cc1ccccc1)C(=O)N[C@@H](CCCCN)C(=O)N[C@@H](CCCCN)C(N)=O)C(C)C (stereo partly specified) | < 4.30 | 
9 | CSCC[C@H](NC(=O)[C@H](CCCNC(=N)N)NC(=O)[C@H](CCCNC(=N)N)NC(=O)[C@H](CC(C)C)NC(=O)[C@H](CCC(=O)O)NC(=O)[C@H](CCCNC(=N)N)NC(=O)CNC(=O)[C@H](Cc1ccc(O)cc1)NC(=O)[C@H](CCCNC(=N)N)NC(C)=O)C(=O)N[C@@H](CO)C(=O)N[C@@H](CC(=O)O)C(=O)N[C@@H](CS)C(=O)N[C@@H](Cc1ccccc1)C(=O)N[C@H](C(=O)N[C@@H](CC(=O)O)C(=O)N[C@@H](CS)C(=O)N[C@@H](Cc1ccccc1)C(=O)N[C@@H](CCCCN)C(=O)N[C@@H](CCCCN)C(N)=O)C(C)C (Ac-RYGRELRRMSDCFVDCFKK-NH2) | 5.35 | 
10 | CSCC[C@H](NC(=O)[C@H](CCCNC(=N)N)NC(=O)[C@H](CCCNC(=N)N)NC(=O)[C@H](CC(C)C)NC(=O)[C@H](CCC(=O)O)NC(=O)[C@H](CCCNC(=N)N)NC(=O)CNC(=O)[C@H](Cc1ccc(O)cc1)NC(=O)[C@H](CCCNC(=N)N)NC(C)=O)C(=O)N[C@@H](CS)C(=O)N[C@@H](CC(=O)O)C(=O)N[C@@H](CCC(=O)O)C(=O)N[C@@H](Cc1ccccc1)C(=O)N[C@@H](CS)C(=O)N[C@@H](CC(=O)O)C(=O)N[C@@H](CO)C(=O)N[C@@H](Cc1ccccc1)C(=O)N[C@@H](CCCCN)C(=O)N[C@@H](CCCCN)C(N)=O (Ac-RYGRELRRMCDEFCDSFKK-NH2) | 5.54 | 
11 | CSCC[C@@H]1NC(=O)[C@H](CCCNC(=N)N)NC(=O)[C@@H](NC(=O)[C@H](CC(C)C)NC(=O)[C@H](CCC(=O)O)NC(=O)[C@H](CCCNC(=N)N)NC(=O)CNC(=O)[C@H](Cc2ccc(O)cc2)NC(=O)[C@H](CCCNC(=N)N)NC(C)=O)CS2=S(C[C@@H](C(=O)N[C@@H](CCC(=O)O)C(=O)N[C@@H](Cc3ccccc3)C(=O)N[C@H](C(=O)N[C@@H](CC(=O)O)C(=O)N[C@@H](CO)C(=O)N[C@@H](Cc3ccccc3)C(=O)N[C@@H](CCCCN)C(=O)N[C@@H](CCCCN)C(N)=O)C(C)C)NC(=O)[C@H](CO)NC1=O)C(=O)NC2=O (stereo partly specified) | < 4.30 | 
12 | CSCC[C@H](NC(=O)[C@H](CCCNC(=N)N)NC(=O)[C@H](CS)NC(=O)[C@H](CC(C)C)NC(=O)[C@H](CCC(=O)O)NC(=O)[C@H](CCCNC(=N)N)NC(=O)CNC(=O)[C@H](Cc1ccc(O)cc1)NC(=O)[C@H](CCCNC(=N)N)NC(C)=O)C(=O)N[C@@H](CO)C(=O)N[C@@H](CS)C(=O)N[C@@H](CCC(=O)O)C(=O)N[C@@H](Cc1ccccc1)C(=O)N[C@H](C(=O)N[C@@H](CC(=O)O)C(=O)N[C@@H](CO)C(=O)N[C@@H](Cc1ccccc1)C(=O)N[C@@H](CCCCN)C(=O)N[C@@H](CCCCN)C(N)=O)C(C)C (Ac-RYGRELCRMSCEFVDSFKK-NH2) | < 4.30 | 
13 | CSCC[C@H](NC(=O)[C@H](CCCNC(=N)N)NC(=O)[C@H](CCCNC(=N)N)NC(=O)[C@H](CC(C)C)NC(=O)[C@H](CCC(=O)O)NC(=O)[C@H](CCCNC(=N)N)NC(=O)CNC(=O)[C@H](Cc1ccc(O)cc1)NC(=O)[C@H](CCCNC(=N)N)NC(C)=O)C(=O)N[C@@H](CO)C(=O)N[C@@H](CS)C(=O)N[C@@H](CCC(=O)O)C(=O)N[C@@H](Cc1ccccc1)C(=O)N[C@H](C(=O)N[C@@H](CS)C(=O)N[C@@H](CO)C(=O)N[C@@H](Cc1ccccc1)C(=O)N[C@@H](CCCCN)C(=O)N[C@@H](CCCCN)C(N)=O)C(C)C (Ac-RYGRELRRMSCEFVCSFKK-NH2) | < 4.30 | 
14 | CSCC[C@H](NC(=O)[C@H](CCCNC(=N)N)NC(=O)[C@H](CCCNC(=N)N)NC(=O)[C@H](CC(C)C)NC(=O)[C@H](CCC(=O)O)NC(=O)[C@H](CCCNC(=N)N)NC(=O)CNC(=O)[C@H](Cc1ccc(O)cc1)NC(=O)[C@H](CCCNC(=N)N)NC(C)=O)C(=O)N[C@H]1CS2=S(C[C@@H](C(=O)N[C@@H](CC(=O)O)C(=O)N[C@@H](CO)C(=O)N[C@@H](Cc3ccccc3)C(=O)N[C@@H](CCCCN)C(=O)N[C@@H](CCCCN)C(N)=O)NC(=O)[C@H](Cc3ccccc3)NC(=O)[C@H](CCC(=O)O)NC(=O)[C@H](CC(=O)O)NC1=O)C(=O)NC2=O (stereo partly specified) | < 4.30 | 
15 | CSCC[C@H](NC(=O)[C@H](CCCNC(=N)N)NC(=O)[C@H](CCCNC(=N)N)NC(=O)[C@H](CC(C)C)NC(=O)[C@H](CCC(=O)O)NC(=O)[C@H](CCCNC(=N)N)NC(=O)CNC(=O)[C@H](Cc1ccc(O)cc1)NC(=O)[C@H](CCCNC(=N)N)NC(C)=O)C(=O)N[C@@H](CO)C(=O)N[C@@H](CC(=O)O)C(=O)N[C@H]1CS2=S(C[C@@H](C(=O)N[C@@H](Cc3ccccc3)C(=O)N[C@@H](CCCCN)C(=O)N[C@@H](CCCCN)C(N)=O)NC(=O)[C@H](CC(=O)O)NC(=O)[C@H](C(C)C)NC(=O)[C@H](Cc3ccccc3)NC1=O)C(=O)NC2=O (stereo partly specified) | < 4.30 | 
